Activity calls are given as the source filed them. No cut-off for these calls is given here.
What was measured:
[1] = tested on: A-375; experiment: Cell cycle arrest in human A375 cells assessed as accumulation at G2/M phase at 2 uM after 72 hrs by propidium iodide staining based flow cytometry (reference value: 5.1%); format: functional
[2] = tested on: A-375; experiment: Induction of apoptosis in human A375 cells after 24 to 72 hrs by Annexin V-FITC/PI staining based flow cytometry; format: functional, cell-based
Method in brief: (§1)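 Apoptosis time course. A375 cells in 24-well plates (about 10⁵/well) at 2 µM for 0, 24, 48 and 72 h. Harvested by trypsin, washed in PBS, stained 15 min at room temperature in the dark with Annexin V-FITC/PI, analysed by flow cytometry.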

[3] = tested on: A-375; experiment: Cell cycle arrest in human A375 cells assessed as accumulation at S phase at 2 uM after 48 hrs by propidium iodide staining based flow cytometry (reference value: 21.3%); format: functional
[4] = tested on: A-375; experiment: Induction of apoptosis in human A375 cells assessed as necrotic cells at 20 uM after 24 hrs by Annexin V-FITC/PI staining based flow cytometry (reference value: 1.61%); format: functional
[5] = tested on: A-375; experiment: Induction of apoptosis in human A375 cells assessed as late apoptotic cells at 2.5 uM after 24 hrs by Annexin V-FITC/PI staining based flow cytometry (reference value: 4.26%); format: functional
[6] = target: T1, Serine/threonine-protein kinase B-raf (Homo sapiens, UniProt P15056); experiment: Inhibition of recombinant human full length GST-tagged wild type BRAF expressed in baculovirus expression system using recombinant human full length N-terminal His-tagged MEK1 as substrate preincubated for 1 hr followed by substrate addition measured after 25 mins
T1 sequence (P15056 whole entry): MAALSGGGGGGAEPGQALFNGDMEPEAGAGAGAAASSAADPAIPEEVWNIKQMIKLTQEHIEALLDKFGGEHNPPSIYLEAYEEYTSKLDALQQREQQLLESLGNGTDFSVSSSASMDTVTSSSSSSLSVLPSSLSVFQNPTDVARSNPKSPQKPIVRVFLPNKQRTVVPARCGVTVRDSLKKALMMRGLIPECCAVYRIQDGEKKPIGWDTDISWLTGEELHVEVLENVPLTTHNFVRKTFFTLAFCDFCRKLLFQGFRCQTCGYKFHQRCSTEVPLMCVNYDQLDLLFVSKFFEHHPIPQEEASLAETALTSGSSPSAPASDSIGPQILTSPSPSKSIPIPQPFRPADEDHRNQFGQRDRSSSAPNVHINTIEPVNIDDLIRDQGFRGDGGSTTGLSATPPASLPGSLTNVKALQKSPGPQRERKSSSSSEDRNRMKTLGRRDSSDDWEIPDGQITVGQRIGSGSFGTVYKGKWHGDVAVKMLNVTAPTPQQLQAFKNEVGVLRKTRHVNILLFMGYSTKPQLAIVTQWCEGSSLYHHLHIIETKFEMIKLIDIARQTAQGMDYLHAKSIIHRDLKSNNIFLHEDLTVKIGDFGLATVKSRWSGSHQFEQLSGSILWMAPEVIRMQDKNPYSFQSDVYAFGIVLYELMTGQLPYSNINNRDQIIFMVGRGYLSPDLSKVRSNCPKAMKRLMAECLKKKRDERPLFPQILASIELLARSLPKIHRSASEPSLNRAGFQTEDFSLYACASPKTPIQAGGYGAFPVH

[7] = tested on: A-375; experiment: Cell cycle arrest in human A375 cells assessed as accumulation at G1 phase at 2.5 uM after 24 hrs by propidium iodide staining based flow cytometry (reference value: 73.6%); format: functional
[8] = target: Dual specificity mitogen-activated protein kinase kinase; MEK1/2 (Homo sapiens, UniProt P36507+Q02750); experiment: Inhibition of MEK1/2 (unknown origin); format: protein assay
[9] = tested on: A-375; experiment: Induction of apoptosis in human A375 cells assessed as necrotic cells at 2.5 uM after 24 hrs by Annexin V-FITC/PI staining based flow cytometry (reference value: 1.61%); format: functional
[10] = target: RAF proto-oncogene serine/threonine-protein kinase (Homo sapiens, UniProt P04049, Y340D/Y341D); experiment: Inhibition of recombinant human GST-tagged c-RAF (306 to 648 residues) Y340D/Y341D mutant expressed in baculovirus expression system using recombinant human full length N-terminal His-tagged MEK1 as substrate preincubated for 1 hr followed by substrate addition measured after 25 mins
RAF proto-oncogene serine/threonine-protein kinase, sequence (P04049 whole entry Y340D/Y341D, the tested form may be a part): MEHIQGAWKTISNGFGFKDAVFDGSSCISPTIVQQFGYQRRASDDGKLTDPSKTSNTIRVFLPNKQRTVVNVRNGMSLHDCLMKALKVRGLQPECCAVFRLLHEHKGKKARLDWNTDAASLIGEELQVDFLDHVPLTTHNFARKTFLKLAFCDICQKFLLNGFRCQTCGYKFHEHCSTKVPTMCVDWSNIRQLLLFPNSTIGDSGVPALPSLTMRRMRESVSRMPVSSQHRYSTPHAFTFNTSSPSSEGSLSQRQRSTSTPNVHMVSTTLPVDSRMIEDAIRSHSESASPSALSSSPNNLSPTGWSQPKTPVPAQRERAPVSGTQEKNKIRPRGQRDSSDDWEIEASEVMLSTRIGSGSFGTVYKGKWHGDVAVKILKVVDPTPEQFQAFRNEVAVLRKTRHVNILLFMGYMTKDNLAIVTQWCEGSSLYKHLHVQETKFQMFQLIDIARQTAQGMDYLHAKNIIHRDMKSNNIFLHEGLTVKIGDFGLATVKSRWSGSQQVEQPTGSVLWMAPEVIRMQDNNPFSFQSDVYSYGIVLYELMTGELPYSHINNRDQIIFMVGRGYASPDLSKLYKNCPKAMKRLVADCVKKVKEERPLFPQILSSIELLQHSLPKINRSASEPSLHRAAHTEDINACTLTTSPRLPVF

[11] = tested on: A-375; experiment: Induction of apoptosis in human A375 cells assessed as viable cells at 20 uM after 24 hrs by Annexin V-FITC/PI staining based flow cytometry (reference value: 88.7%); format: functional; conditions: A-375, 24 h, read-out: Activity
[12] = tested on: A-375; experiment: Induction of apoptosis in human A375 cells assessed as early apoptotic cells at 2.5 uM after 24 hrs by Annexin V-FITC/PI staining based flow cytometry (reference value: 5.45%); format: functional
[13] = tested on: HCT-116; experiment: Antiproliferative activity against human HCT116 cells after 48 hrs by MTT assay; format: functional; conditions: HCT-116, 48 h
Method in brief: (§2)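 MTT reduction assay. Cell lines grown to log phase in DMEM with 10% FBS (A375 in DMEM with sodium pyruvate added), seeded at 10⁴ cells/well in 96-well plates. Three replicate wells per concentration, each assay run three times, GI50 averaged.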

[14] = target: T1, Serine/threonine-protein kinase B-raf; experiment: Inhibition of wild type BRAF in human WM1361 cells assessed as decrease in ERK1/2 phosphorylation up to 5 uM after 30 mins by Western blot analysis; format: cell-based
[15] = tested on: A-375; experiment: Induction of apoptosis in human A375 cells assessed as late apoptotic cells at 2 uM after 72 hrs by Annexin V-FITC/PI staining based flow cytometry (reference value: 3.61%); format: functional; method in brief: as §1
[16] = tested on: A-375; experiment: Cell cycle arrest in human A375 cells assessed as accumulation at G2/M phase at 20 uM after 24 hrs by propidium iodide staining based flow cytometry (reference value: 5.1%); format: functional
[17] = Cytotoxicity against HEK293T cells assessed as decrease in cell viability after 48 hrs by MTT assay; format: cell-based, HEK-293T; conditions: human; method in brief: as §2
[18] = tested on: A-375; experiment: Cell cycle arrest in human A375 cells assessed as accumulation at G2/M phase at 2 uM after 24 hrs by propidium iodide staining based flow cytometry (reference value: 5.1%); format: functional
[19] = tested on: A-375; experiment: Cell cycle arrest in human A375 cells assessed as accumulation at S phase at 2.5 uM after 24 hrs by propidium iodide staining based flow cytometry (reference value: 21.3%); format: functional
[20] = Cytotoxicity against human LO2 cells assessed as decrease in cell viability after 48 hrs by MTT assay; format: cell-based, L02; method in brief: as §2

COc1cccc(C2=NN(C(=S)Nc3ccccc3)C(c3ccc4c(c3)OCCO4)C2)c1 (stereo not given)
Activity [1]: 36.8% | Activity [2]: Dose-dependent effect | Activity [3]: 26.2% | Activity [4]: 3.25% | Activity [5]: 5.43% | IC50 [6]: > 200 µM | Activity [7]: 72.3% | IC50 [8]: 195 µM | Activity [9]: 3.46% | IC50 [10]: > 200 µM | viability at 20 µM [11]: 36.2% | Activity [12]: 16.7% | GI50 [13]: > 200 µM | inhibition [14]: inactive | Activity [15]: 6.49% | Activity [16]: 30.2% | GI50 at 48 h [17]: > 200 µM | Activity [18]: 10.3% | Activity [19]: 19.5% | GI50 at 48 h [20]: > 200 µM

From ChEMBL document CHEMBL4270537, “Design and biological evaluation of novel triaryl pyrazoline derivatives with dioxane moiety for selective BRAFV600E inhibition” (Eur J Med Chem, 2018)
